According to PubChem BioAssay:
Inconclusive results are not listed. The source made the active and inactive calls.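 How the source made its calls, unless noted: active means viability increase at or above a cutoff of the median across tested compounds plus 3 SD (cut at about 8.5% in these data, passing the limit was not always enough); inconclusive means some gains above the cutoff, reason not given; inactive means the rest.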

Experiments:
[1] = OD615 S. cerevisiae growth inhibition, permissive medium, pilot counter-assay, permissive growth control for S. cerevisiae lifespan shortening project (AID 705;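 active means growth inhibition above 25% in both replicates, a cutoff set 3 SD above the mean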); settings: OD615, 24 h, at 10 µM, stronger effect = higher value
Outline: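 assay system = Saccharomyces cerevisiae strain carrying genetically modified DeaD replicative-lifespan system | technique = absorbance (optical density) at 615 nm | buffer or medium = permissive raffinose/galactose medium | timing = cells pre-grown 4 h, then 24 h compound exposure, 30 °C humidified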

[2] = Restrictive medium S. cerevisiae growth inhibition, OD615, pilot screen of yeast lifespan reduction project, restrictive growth control (AID 706;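 active means growth inhibition above a set limit, 3 SD over mean compound inhibition, in both replicates, cut at about 43% in these data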;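 further: modified DeaD lifespan yeast strain shifted to restrictive glucose medium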); settings: OD615, 48 h, at 10 µM, stronger effect = higher value
Outline: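 System: modified S. cerevisiae. Buffer or medium: CSMM-D glucose medium. Incubation: 4 h pre-growth plus 48 h compound exposure, 30 °C. Detection: absorbance (optical density) measured at 615 nm.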

[3] = viability gain of MRP-1-high H69AR cells under doxorubicin, pilot screen, MRP-1 activator project, CellTiter-Glo, duplicate (AID 807); settings: H69AR viability with doxorubicin, CellTiter-Glo luminescence; at 10 µM; stronger effect = higher value;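 further: compound pretreatment 18-22 h then 72 h combined with doxorubicin; 0% = doxorubicin alone and 100% = vehicle without doxorubicin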
[4] = growth suppression of beta-catenin knockout HCT116, pilot screen, human colon tumor cells (AID 823;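 active means cell viability at or below a set limit in both duplicate runs, the limit being the all-compound median minus 4 SD, cut at about 23% in these data, passing the limit was not always enough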;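 further: 0% = wells killed by 20 µM Hyamine and 100% = untreated DMSO cell wells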); settings: CellTiter-Glo, 60 h, at 10 µM, stronger effect = lower value
[5] = growth suppression of PTEN-deleted HCT116, pilot screen, cell-based, HCT116 clonal line, CellTiter-Glo (AID 824;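 active means viability at or below 27.92% in each of two runs, the all-compound median minus 4 SD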;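 further: 0% = 20 µM Hyamine control and 100% = vehicle cell control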); settings: 60 h, at 10 µM, stronger effect = lower value
[6] = inhibitors of the yeast RAM network, pilot screen, dse1pr::URA3 reporter, 5-FOA selection (AID 869;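 active means inhibition over a set limit, the all-compound mean plus 3 SD, in both replicate runs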;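 further: 0% = DMSO wells with no growth and 100% = 10 µM 1-NA-PP1 with full growth; RAM network block rescues cells from 5-FOA so hits raise OD615 growth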); settings: S. cerevisiae dse1pr::URA3 5-FOA growth, OD615, 2 d; at 10 µM; stronger effect = higher value; strain carries analog-sensitive mutant Cbk1 kinase
[7] = RAM signaling pathway blockade in yeast – S. cerevisiae, Pdr1DBD-CYC8 efflux-inhibited sensitized strain, primary screen (AID 1298;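 active means RAM network inhibition above 8.4% in each of two replicates, 3 SD over the compound average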;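 further: 0% = DMSO untreated cells without growth and 100% = 10 µM 1-NA-PP1 full growth; higher means more yeast growth rescued from 5-FOA killing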); settings: S. cerevisiae cbk1-as DSE1-URA3 strain, 5-FOA growth OD615, 2 d; at 50 µM; stronger effect = higher value

CCN(CC)c1ccc(/C=N/n2c(C)cc(C)cc2=O)cc1
inactive: growth inhibition [1] 0.085% | growth inhibition [2] 7.67% | viability increase [3] -0.57% | viability [4] 105% | viability [5] 93% | inhibition [6] 0.145% | RAM network inhibition [7] 1.36%

N=c1c2c3c(sc2nc2n1CCCCC2)CCCCC3
inactive: growth inhibition [1] -5.75% | growth inhibition [2] -13.7% | viability increase [3] -5.46% | viability [4] 67.7% | viability [5] 71.7% | inhibition [6] 0.715% | RAM network inhibition [7] 5.69%

CCC(=O)Nc1c2c(nn1-c1cccc(Cl)c1)CSC2
inactive: growth inhibition [1] -7.68% | growth inhibition [2] -8.67% | viability increase [3] -1.61% | viability [4] 89.7% | viability [5] 86.1% | inhibition [6] 2.1% | RAM network inhibition [7] 1.11%

COC(=O)c1ccccc1NC(=O)Cn1cc2c(n1)CCC(C)C2 (centres undefined)
inactive: growth inhibition [1] 0.34% | growth inhibition [2] -0.81% | viability increase [3] -0.23% | viability [4] 92.9% | viability [5] 87.9% | inhibition [6] 1.79% | RAM network inhibition [7] 3.66%

CN(C)CCNc1nc2c(c(=O)[nH]c(=O)n2C)n1CCCc1ccccc1
inactive: growth inhibition [1] -14.9% | growth inhibition [2] 4.34% | viability increase [3] -1.16% | viability [4] 93.1% | viability [5] 93.9% | inhibition [6] 2.04% | RAM network inhibition [7] 0.47%

CC(=O)c1ccc(NC(=O)CN2C(=O)COc3ccc(Cl)cc32)cc1
inactive: growth inhibition [1] -16.9% | growth inhibition [2] -13.2% | viability increase [3] -2.36% | viability [4] 84% | viability [5] 79.2% | inhibition [6] 2.46% | RAM network inhibition [7] 5.11%

CCN(CCNC(=O)Cn1cc2c(n1)CCCC2)c1ccccc1
inactive: growth inhibition [1] -4.85% | growth inhibition [2] -6.55% | viability increase [3] 0.42% | viability [4] 109% | viability [5] 93.5% | inhibition [6] 2.4% | RAM network inhibition [7] 0.1%

Cn1nnnc1SCC(=O)c1ccco1
inactive: growth inhibition [1] -7.91% | growth inhibition [2] -1% | viability increase [3] -3.23% | viability [4] 103% | viability [5] 105% | inhibition [6] 1.83% | RAM network inhibition [7] -0.17%

CC1=C(C(=O)OCc2ccc3c(c2)OCO3)C(c2ccc(Cl)cc2)NC(=O)N1 (centres undefined)
active: viability [4] 19.4% | viability [5] 22.3%
inactive: growth inhibition [1] -4.12% | growth inhibition [2] -5.46% | viability increase [3] -4.91% | inhibition [6] 1.32% | RAM network inhibition [7] 4.12%

CCOC(=O)Cn1c(=O)oc2cc(S(=O)(=O)Nc3ccc(F)cc3)ccc21
inactive: growth inhibition [1] -7.54% | growth inhibition [2] -3.97% | viability increase [3] 0.5% | viability [4] 96.7% | viability [5] 106% | inhibition [6] 1.07% | RAM network inhibition [7] 7.5%

CC1=CC(C)(C)Nc2ccc(OC(=O)c3ccco3)cc21
active: viability [4] 0.49% | viability [5] 0.6%
inactive: growth inhibition [1] 1.4% | growth inhibition [2] -5.68% | viability increase [3] -7.71% | inhibition [6] 0.475% | RAM network inhibition [7] 0.98%

CCOC(=O)Cn1c(C)cc(=O)c2cccc(C)c21
inactive: growth inhibition [1] -19.8% | growth inhibition [2] -12.9% | viability increase [3] 0.49% | viability [4] 92% | viability [5] 96.9% | inhibition [6] 0.035% | RAM network inhibition [7] 1.15%

O=C(NC1CCCCCC1)C1CCN(C(=O)Cc2ccccc2)CC1
inactive: growth inhibition [1] -11.1% | growth inhibition [2] -9.52% | viability increase [3] -1.12% | viability [4] 101% | viability [5] 94.3% | inhibition [6] 0.785% | RAM network inhibition [7] 3.07%

Clc1ccccc1C1CC(c2ccccc2)Nc2ncnn21 (centres undefined)
inactive: growth inhibition [1] -10.9% | growth inhibition [2] -11.2% | viability increase [3] -1.24% | viability [4] 83.9% | viability [5] 81.2% | inhibition [6] 2.05% | RAM network inhibition [7] -0.69%

CN(c1nnc(N)s1)C1CCCCC1
inactive: growth inhibition [1] 1.35% | growth inhibition [2] 14% | viability increase [3] -1.87% | viability [4] 104% | viability [5] 98.7% | inhibition [6] 2.38% | RAM network inhibition [7] 3.49%

COCCN(CCOC)Cc1c(C)[nH]c2c(C)c(C)ccc2c1=O
inactive: growth inhibition [1] -16.2% | growth inhibition [2] -9.49% | viability increase [3] -1.96% | viability [4] 96.8% | viability [5] 100% | inhibition [6] 2.54% | RAM network inhibition [7] 3.28%

CCc1nnc(NC(=O)CCC(=O)O)s1
inactive: growth inhibition [1] -7.04% | growth inhibition [2] -5.46% | viability increase [3] 0.56% | viability [4] 98.3% | viability [5] 96.3% | inhibition [6] 0.815% | RAM network inhibition [7] 2.03%

CC1(C)CC(=O)C2=C(C1)Nc1ccccc1NC2c1ccccn1 (centres undefined)
inactive: growth inhibition [1] 11.4% | growth inhibition [2] 3.1% | viability increase [3] -3.1% | viability [4] 100% | viability [5] 95.4% | inhibition [6] 0.245% | RAM network inhibition [7] 3.12%

CCOc1cc(C2CC(=O)NC(SCC)=C2C#N)ccc1O (centres undefined)
inactive: growth inhibition [1] -16.8% | growth inhibition [2] -5.38% | viability increase [3] -1.97% | viability [4] 107% | viability [5] 92.6% | inhibition [6] 1.97% | RAM network inhibition [7] 0.15%

O=C1CCCc2sc3c(c2N1)CCCCC3
inactive: growth inhibition [1] -3.24% | growth inhibition [2] 2.17% | viability increase [3] -0.35% | viability [4] 98.3% | viability [5] 91.6% | inhibition [6] 1.12% | RAM network inhibition [7] 3.61%

Cn1c(Cn2c(=O)sc3ccccc32)nnc1SCC(=O)N1CCOCC1
inactive: growth inhibition [1] -13.2% | growth inhibition [2] -28% | viability increase [3] -1.17% | viability [4] 103% | viability [5] 99.2% | inhibition [6] 2.92% | RAM network inhibition [7] 3.55%

Cn1c(NC(=O)c2cc(Cl)ccc2Cl)cc(=O)n(C)c1=O
inactive: growth inhibition [1] 4.47% | growth inhibition [2] 3.21% | viability increase [3] -2.52% | viability [4] 99.9% | viability [5] 94.7% | inhibition [6] 1.17% | RAM network inhibition [7] 1.45%

CCCCC(=O)Nc1nc2ccc3nc(C)sc3c2s1
inactive: growth inhibition [1] -25.8% | growth inhibition [2] -2.65% | viability increase [3] -0.78% | viability [4] 81.3% | viability [5] 87.2% | inhibition [6] 2.27% | RAM network inhibition [7] 0.32%

Cc1cc(C)n2c(SCC#N)nnc2n1
inactive: growth inhibition [1] -13.1% | growth inhibition [2] -13% | viability increase [3] 0.04% | viability [4] 103% | viability [5] 92.2% | inhibition [6] 2.84% | RAM network inhibition [7] 3.94%

CCSc1nnc(Cn2c(=O)sc3ccccc32)n1C
inactive: growth inhibition [1] -8.03% | growth inhibition [2] 5.23% | viability increase [3] -0.33% | viability [4] 95.7% | viability [5] 96.2% | inhibition [6] 0.71% | RAM network inhibition [7] -0.45%

O=C(Nc1ccc(Br)cc1)c1cnccn1
inactive: growth inhibition [1] -12.7% | growth inhibition [2] -21.8% | viability increase [3] -0.6% | viability [4] 98.1% | viability [5] 94.4% | inhibition [6] 1.59% | RAM network inhibition [7] 4.87%

COc1ccccc1S(=O)Cc1ccc(C(=O)NC2CCCC2)o1 (centres undefined)
inactive: growth inhibition [1] 4.5% | growth inhibition [2] 4.6% | viability increase [3] -2.33% | viability [4] 107% | viability [5] 101% | inhibition [6] 0.395% | RAM network inhibition [7] 3.24%

O=c1cc(O)sc2ccccc12
inactive: growth inhibition [1] -4.72% | growth inhibition [2] -8.78% | viability increase [3] -2.09% | viability [4] 96.4% | viability [5] 94.4% | inhibition [6] 0.79% | RAM network inhibition [7] -0.87%

COc1ccccc1C(=O)n1nc(C)cc1C
inactive: growth inhibition [1] -3.16% | growth inhibition [2] -0.83% | viability increase [3] 0.58% | viability [4] 92% | viability [5] 95.8% | inhibition [6] -0.645% | RAM network inhibition [7] 3.78%

CCOC(=O)c1sc(NC(=O)C2CC2)nc1C
inactive: growth inhibition [1] -2.83% | growth inhibition [2] 0.375% | viability increase [3] 0.91% | viability [4] 99.6% | viability [5] 95.1% | inhibition [6] 0.595% | RAM network inhibition [7] -1.46%

COc1ccc(C2=NOC(C(=O)Nc3c(C)n(C)n(-c4ccccc4)c3=O)C2)cc1OC (centres undefined)
inactive: growth inhibition [1] -9.01% | growth inhibition [2] -7.64% | viability increase [3] 1.69% | viability [4] 102% | viability [5] 106% | inhibition [6] 0.4% | RAM network inhibition [7] 4.75%

N#CC1=C2SCN(Cc3ccco3)CN2C(=O)CC1c1c(F)cccc1Cl (centres undefined)
inactive: growth inhibition [1] -2.04% | growth inhibition [2] 20.3% | viability increase [3] -4.91% | viability [4] 88% | viability [5] 88.1% | inhibition [6] 1.95% | RAM network inhibition [7] 4.76%

O=C(Nc1ccc(F)cc1F)N1CCN(c2ncccn2)CC1
inactive: growth inhibition [1] -14.8% | growth inhibition [2] -26.3% | viability increase [3] -0.19% | viability [4] 106% | viability [5] 100% | inhibition [6] 1.76% | RAM network inhibition [7] 3.24%

COc1ccc(C(CNC(=O)C2CC(=O)N(Cc3ccc(C)cc3)C2)N(C)C)cc1 (centres undefined)
inactive: growth inhibition [1] -1.76% | growth inhibition [2] -7.34% | viability increase [3] -0.21% | viability [4] 96% | viability [5] 95.7% | inhibition [6] 1.3% | RAM network inhibition [7] 1.64%

Cc1ccc(Cc2c(C)nc3nc(SCC(=O)NCc4ccco4)nn3c2C)cc1
active: viability [4] 13.2% | viability [5] 10.9%
inactive: growth inhibition [1] 10.4% | growth inhibition [2] 12.9% | viability increase [3] -6.46% | inhibition [6] 0.455% | RAM network inhibition [7] 5.24%

CCn1c(=NC(=O)CN2C(=O)CCC2=O)sc2c(OC)ccc(OC)c21
inactive: growth inhibition [1] -5.83% | growth inhibition [2] -14.7% | viability increase [3] -2.94% | viability [4] 87.4% | viability [5] 96% | inhibition [6] 2.75% | RAM network inhibition [7] 6.17%

Cc1[nH]c2ccc(-c3n[nH]c(=S)n3C)cc2c1C
inactive: growth inhibition [1] -4.45% | growth inhibition [2] -17.6% | viability increase [3] 0.84% | viability [4] 98.9% | viability [5] 93.3% | inhibition [6] 1.31% | RAM network inhibition [7] 0.57%
